From article PMC8103808 (Journal of medicinal chemistry, 2020)

test system: U−87 MG cells; assay: MTT growth inhibition assay in U-87 MG cells; format: cell-based; conditions: Homo sapiens, read-out: MTT (% inhibition at 30 μM)
Procedure, shortened: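 Cells were grown at 37 °C, 5% CO₂ in 10% FBS medium: DMEM for U-87 MG, RPMI-1640 for A-172. Duplicate wells of 3000–5000 cells were attached overnight, then exposed to 30 μM test compound for 72 h. MTT (3 mg/mL) was added for 4 h at 37 °C and formazan dissolved in DMSO before reading A570. Inhibition (%) = [1−(At−Ab)/(Ac−Ab)]×100.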

Row | SMILES | inhibition at 30 µM [%]
1 | COc1cccc(C(c2cc3c(cc2O)OC(F)(F)O3)N2CCOCC2)c1OC (stereo not shown) [6e, 6-((2,3-Dimethoxyphenyl)(morpholino)methyl)-2,2-difluorobenzo[d][1,3]dioxol-5-ol] | 40
2 | Oc1cc(F)ccc1C(c1ccc2ccoc2c1O)N1CCCCC1 (stereo not shown) [5n, 6-((4-Fluoro-2-hydroxyphenyl)(piperidin-1-yl)methyl)benzofuran-7-ol] | 0
3 | Oc1cc2c(cc1C(c1ccc(F)cc1)N1CCCCC1)CCCC2 (stereo not shown) [6g, 3-((4-Fluorophenyl)(piperidin-1-yl)methyl)-5,6,7,8-tetrahydronaphthalen-2-ol] | 0
4 | Oc1c(C(c2ccc(C(F)(F)F)cc2)N2CCCCC2)ccc2ccoc12 (stereo not shown) [5r, 6-(Piperidin-1-yl(4-(trifluoromethyl)phenyl)methyl)benzofuran-7-ol] | 5
5 | CC(=O)c1cc2ccc(C(c3ccc(F)cc3)N3CCCCC3)c(O)c2o1 (stereo not shown) [5m, 1-(6-((4-Fluorophenyl)(piperidin-1-yl)methyl)-7-hydroxybenzofuran-2-yl)ethanone] | 0
6 | Oc1ccc2[nH]ncc2c1C(c1ccc(-c2nccs2)cc1)N1CCCCC1 (stereo not shown) [7j, 4-(Piperidin-1-yl(4-(thiazol-2-yl)phenyl)methyl)-1H-indazol-5-ol] | 0
7 | Oc1c(C(c2ccc3c(c2)CCC3)N2CCCCC2)ccc2ccoc12 (stereo not shown) [5o, 6-((2,3-Dihydro-1H-inden-5-yl)(piperidin-1-yl)methyl)benzofuran-7-ol] | 5
8 | Oc1cc2c(cc1C(c1ccc(F)cc1)N1CCCCC1)NCC2 (stereo not shown) [6d, 6-((4-Fluorophenyl)(piperidin-1-yl)methyl)indolin-5-ol] | 0
9 | Oc1c(C(c2ccc(F)cc2)N2CCCCC2)ccc2c1OCO2 (stereo not shown) [5i, 5-((4-Fluorophenyl)(piperidin-1-yl)methyl)benzo[d][1,3]dioxol-4-ol] | 0
10 | Oc1ccc2[nH]ncc2c1C(c1ccc(C(F)(F)F)cc1)N1CCCCC1 (stereo not shown) [7h, 4-(Piperidin-1-yl(4-(trifluoromethyl)phenyl)methyl)-1H-indazol-5-ol] | 0
11 | Oc1c(C(c2ccc(F)cc2)N2CCCCC2)ccc2ccoc12 (stereo not shown) [5g, 6-((4-Fluorophenyl)(piperidin-1-yl)methyl)benzofuran-7-ol] | 0
12 | Oc1ccc2[nH]ncc2c1C(c1ccc(-n2cccc2)cc1)N1CCCCC1 (stereo not shown) [7k, 4-((4-(1H-Pyrrol-1-yl)phenyl)(piperidin-1-yl)methyl)-1H-indazol-5-ol] | 0
13 | Oc1ccc2ccncc2c1C(c1ccc(F)cc1)N1CCCCC1 (stereo not shown) [7d, 8-((4-Fluorophenyl)(piperidin-1-yl)methyl)isoquinolin-7-ol] | 0
14 | Oc1c(C(c2ccc(F)cc2)N2CCCCC2)ccc2c1OCCO2 (stereo not shown) [5h, 6-((4-Fluorophenyl)(piperidin-1-yl)methyl)-2,3-dihydrobenzo[b][1,4]dioxin-5-ol] | 0
15 | Oc1ccc2[nH]ncc2c1C(c1ccc(-c2cncnc2)cc1)N1CCCCC1 (stereo not shown) [7l, 4-(Piperidin-1-yl(4-(pyrimidin-5-yl)phenyl)methyl)-1H-indazol-5-ol] | 0
16 | CN(C)c1cccc(C(c2ccc(F)cc2)N2CCCCC2)c1O (stereo not shown) [5l, 2-(Dimethylamino)-6-((4-fluorophenyl)(piperidin-1-yl)methyl)phenol] | 0
17 | Oc1ccc2scnc2c1C(c1ccc(F)cc1)N1CCCCC1 (stereo not shown) [7b, 4-((4-Fluorophenyl)(piperidin-1-yl)methyl)benzo[d]thiazol-5-ol] | 1
18 | Oc1ccc2ncccc2c1C(c1ccc(F)cc1)N1CCCCC1 (stereo not shown) [7a, 5-((4-Fluorophenyl)(piperidin-1-yl)methyl)quinolin-6-ol] | 10
19 | Oc1ccc2cnccc2c1C(c1ccc(F)cc1)N1CCCCC1 (stereo not shown) [7e, 5-((4-Fluorophenyl)(piperidin-1-yl)methyl)isoquinolin-6-ol] | 0
20 | O=[N+]([O-])c1ccc(C(c2c(O)ccc3[nH]ncc23)N2CCCCC2)cc1 (stereo not shown) [7i, 4-((4-Nitrophenyl)(piperidin-1-yl)methyl)-1H-indazol-5-ol] | 0
21 | Oc1c(C(c2ccc(F)cc2)N2CCCCC2)ccc2nccnc12 (stereo not shown) [5e, 6-((4-Fluorophenyl)(piperidin-1-yl)methyl)quinoxalin-5-ol] | 0
22 | Oc1c(C(c2ccc(F)cc2)N2CCCCC2)ccc2scnc12 (stereo not shown) [5f, 5-((4-Fluorophenyl)(piperidin-1-yl)methyl)benzo[d]thiazol-4-ol] | 0
23 | Oc1cc2c(cc1C(c1ccc(F)cc1)N1CCCCC1)OCCO2 (stereo not shown) [6c, 7-((4-Fluorophenyl)(piperidin-1-yl)methyl)-2,3-dihydrobenzo[b][1,4]dioxin-6-ol] | 1
24 | Oc1c(C(c2ccc(F)cc2)N2CCCCC2)ccc2cnccc12 (stereo not shown) [5j, 6-((4-Fluorophenyl)(piperidin-1-yl)methyl)isoquinolin-5-ol] | 0
25 | Oc1ccc2[nH]ccc2c1C(c1ccc(F)cc1)N1CCCCC1 (stereo not shown) [7f, 4-((4-Fluorophenyl)(piperidin-1-yl)methyl)-1H-indol-5-ol] | 0
26 | Oc1ccc2[nH]ncc2c1C(c1ccc(F)cc1)N1CCCCC1 (stereo not shown) [7g, 4-((4-Fluorophenyl)(piperidin-1-yl)methyl)-1H-indazol-5-ol] | 87
27 | Oc1ccc2nccnc2c1C(c1ccc(F)cc1)N1CCCCC1 (stereo not shown) [7c, 5-((4-Fluorophenyl)(piperidin-1-yl)methyl)quinoxalin-6-ol] | 0
28 | Oc1c(C(c2ccc(F)cc2)N2CCCCC2)ccc2cncnc12 (stereo not shown) [5c, 7-((4-Fluorophenyl)(piperidin-1-yl)methyl)quinazolin-8-ol] | 32
29 | Oc1c(C(c2ccc3c(c2)OC(F)(F)O3)N2CCCCC2)ccc2ccoc12 (stereo not shown) [5q, 6-((2,2-Difluorobenzo[d][1,3]dioxol-5-yl)(piperidin-1-yl)methyl)benzofuran-7-ol] | 9

target: PDIA1 (Homo sapiens, UniProt P07237); assay: PDI reductase assay; format: biochemical; conditions: not given
Sequence (P07237 18-508): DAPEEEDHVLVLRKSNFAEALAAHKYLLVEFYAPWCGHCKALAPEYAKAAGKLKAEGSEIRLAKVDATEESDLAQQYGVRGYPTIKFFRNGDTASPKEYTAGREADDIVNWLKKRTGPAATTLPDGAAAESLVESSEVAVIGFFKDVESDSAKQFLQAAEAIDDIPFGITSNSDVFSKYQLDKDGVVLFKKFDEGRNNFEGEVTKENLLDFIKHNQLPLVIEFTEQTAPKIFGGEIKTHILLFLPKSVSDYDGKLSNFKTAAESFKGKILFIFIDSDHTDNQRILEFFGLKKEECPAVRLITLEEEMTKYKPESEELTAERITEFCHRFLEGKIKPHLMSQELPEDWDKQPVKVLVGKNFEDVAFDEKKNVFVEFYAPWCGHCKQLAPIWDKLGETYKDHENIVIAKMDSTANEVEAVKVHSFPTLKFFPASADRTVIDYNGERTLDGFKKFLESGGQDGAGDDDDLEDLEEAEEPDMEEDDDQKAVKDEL

Row | SMILES | PDI inhibition in the PDI reductase assay (in words)
30 | Oc1c(C(c2ccc(F)cc2)N2CCCCC2)ccc2cccnc12 (stereo not shown) [5b, 7-((4-Fluorophenyl)(piperidin-1-yl)methyl)quinolin-8-ol] | submicromolar IC50 values
31 | Oc1c(C(c2ccc(F)cc2)N2CCCCC2)ccc2c1CCC2 (stereo not shown) [5k, 5-((4-Fluorophenyl)(piperidin-1-yl)methyl)-2,3-dihydro-1H-inden-4-ol] | complete loss of the potency
32 | Oc1cc2c(cc1C(c1ccc(F)cc1)N1CCCCC1)CCCC2 (stereo not shown) [6g, 3-((4-Fluorophenyl)(piperidin-1-yl)methyl)-5,6,7,8-tetrahydronaphthalen-2-ol] | completely lost activity
33 | COc1cccc(C(c2ccc3cccnc3c2O)N2CCOCC2)c1OC (stereo not shown) [5a, 7-((2,3-Dimethoxyphenyl)(morpholino)methyl)quinolin-8-ol] | submicromolar IC50 values
34 | Oc1cc2c(cc1C(c1ccc(F)cc1)N1CCCCC1)NCC2 (stereo not shown) [6d, 6-((4-Fluorophenyl)(piperidin-1-yl)methyl)indolin-5-ol] | moderate loss of activity
35 | CN(C)c1cccc(C(c2ccc(F)cc2)N2CCCCC2)c1O (stereo not shown) [5l, 2-(Dimethylamino)-6-((4-fluorophenyl)(piperidin-1-yl)methyl)phenol] | lost activity
36 | COc1c(C(c2ccc(F)cc2)N2CCCCC2)ccc2ccoc12 (stereo not shown) [compound 8, 1-((4-Fluorophenyl)(7-methoxybenzofuran-6-yl)methyl)piperidine] | lost activity
37 | Oc1cc2c(cc1C(c1ccccc1)C1CCCCC1)OCO2 (stereo not shown) [compound 13, 6-(Cyclohexyl(phenyl)methyl)benzo[d][1,3]dioxol-5-ol] | abolished its PDI inhibition
